Test results published in article PMC3355519 (Journal of Medicinal Chemistry, 2012).
pKi: −log10 of the molar value.

Tests used:
HIV-1LAI = settings: against HIV-1LAI; cited from earlier work
HIV-1 PRI47V = HIV-1 PRI47V (Human immunodeficiency virus type 1 group M subtype B, UniProt P04585, C555A/C583A/I535V/L521I/L551I/Q495K); assay: HIV-1 protease inhibition, fluorogenic p2/NC substrate, I47V mutant; format: biochemical
Method in brief: (§1)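 Recombinant HIV-1 protease (HXB2) carried stabilising substitutions Q7K, L33I, L63I, C67A and C95A, plus the point mutation introduced by site-directed mutagenesis. It was expressed in E. coli BL21(DE3) and purified from inclusion bodies. Enzyme (12-45 nM final) was preincubated 5 min at 37 °C with test compound or DMSO in 0.1 M MES pH 5.6, 0.4 M NaCl, 1 mM EDTA, 5% glycerol. Abz-Thr-Ile-Nle-p-nitro-Phe-Gln-Arg-NH2 started the reaction, read 5 min at ex 340/em 420 nm. Ki = (IC50 − [E]/2)/(1 + [S]/Km).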

HIV-1 PRV82A = HIV-1 PRV82A (Human immunodeficiency virus type 1 group M subtype B, UniProt P04585, C555A/C583A/L521I/L551I/Q495K/V570A); assay: HIV-1 protease inhibition, fluorogenic p2/NC substrate, V82A mutant; format: biochemical; settings: PRV82A vs PRWT
Method in brief: as §1

[1] = tested on: HIV-1 protease D30N/N88D double mutant; settings: cited from earlier work

SMILES | selectivity index (CC50/EC50) (HIV-1LAI) | pKi (HIV-1 PRI47V; Ki, PRI47V, pH 5.6, 37 °C) | change in the inhibition constant vs wild-type (HIV-1 PRI47V; PRI47V vs PRWT) | change in the inhibition constant vs wild-type (HIV-1 PRV82A) | increase of Ki value compared to wild-type [1] [fold]
COc1ccc(S(=O)(=O)N(C[C@H]2CCC(=O)N2)C[C@@H](O)[C@H](Cc2ccccc2)NC(=O)O[C@@H]2C[C@@H]3CCO[C@@H]3C2)cc1 [Compound 1] | > 3,600 | 9.40 | less than 2 fold | less than 2 fold | 
Cc1c(O)cccc1C(=O)N[C@@H](CSc1ccccc1)[C@H](O)CN1C[C@H]2CCCC[C@H]2C[C@H]1C(=O)NC(C)(C)C [NFV, nelfinavir] |  |  |  |  | 260
